Results: the RNAGym collection of RNA variant scans (doi:10.1101/gad.245936.114)
Fewer inactive variants are shown than the library holds.

B1: tRNA (parent)
chain: CUCUCGGUAGCCAAGUUGGUUUAAGGCGCAAGACUUUAAUUUAUCACUACGAAAUCUUGAGAUCGGGCGUUCGACUCGCCCCCGGGAGAUUUUUUCCUCGAGCAA

Variants of: B1
Test: nonsense suppression (GFP-seq) (ratio to wild type); higher = more function; SUP4oc tRNA, yeast GFP reporter sort-seq
Method in brief: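 To measure nonsense suppression, tRNA variants from a library carrying ~3% random mutations were integrated into the yeast genome alongside RFP and a GFP ochre reporter under galactose control. Growth took place in raffinose/galactose medium supplemented with 80 mg/L adenine, followed by sorting into GFP/RFP bins and Illumina sequencing of each bin (phred ≥30). For each variant with ≥100 reads and ≥30 cells, the bin median GFP/RFP values were weighted by its estimated cell share per bin and referenced to the unmutated parent tRNA.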

Variant	nonsense suppression
CUCCCGGUAGCCAAGUUGGUUUAAGGCGCAAGACAUUAAUUUAUCACUACGAAAUCUUGAGAUCGGGCGUUCGACUCGCCCCAGGGAGAUUUUUUCCUCGAGCAA [U4C U35A C83A]	≤ 0.026
CUCGCGGUAGCCAUGUUGGUUUAAGACGCAAGACUUUAAUUUAUCACUACGAAAUCUUGAGAUCGGGCGUUCGACUCGCCCCCGGGAGAUUUUUUCCUCGAGCAA [U4G A14U G26A]	≤ 0.026
CUCGCGGUAGCCAAGUUGGUUUAAGGCGCUAGACUUUAAUUUAUCACUACGAAAUCUUGAGAUCGGGCGUUCGACUCGCCCCCGGGAGAUUUUUUCCUCGAGCAA [U4G A30U]	0.0386
CUCGGGGUAGCCAAGUCGGUUUAAGGCGCAAGACUUUAAUUUAUCACUACGAAAUCUUGAGACCGGGCGUUCGUCUCGCCCCCGGGAGAUUUUUUCCUCGAGCAA [U4G C5G U17C U63C A74U]	≤ 0.026
CUCGCGGUAGCCAAGUUGGUUUAAGGCGCAAGACUUUAAUUUAUCACUACGAAAUCUUGAGAUCGGGCGUUCGACUCGUCCCCGGGAGAUUUUUUCCUCGAGCAA [U4G C79U]	0.173
CUCGCGGUAGCCAAGUUGGUUUAAGGCGCAAGACUUUAAUUUAUCACUACGAAAUCUUGAGAUCGGGCGUUCGACUCGCCCCCGGGAGAUUUUUUCCUCGAGCAA [U4G]	1.16
CUCGCGGUAGCCAAGUUGGUUUAAGGCGCAAGACUUUAAUUUAUCACUACGAAAUCUUGAGAUCGGGCGUUGGACUCGCCCCCGGGAGAUUUUUUCCUCGAGCAA [U4G C72G]	0.0909
CUCCCGGUAGCCAAGUUGGUUCAAGGCGCAAGACUUUAAUUUAUCACUACGAAAUCUUGAGAUCGGGCGUUCGACUCGCCCCCGGAAGAUUUUUUCCUCGAGCAA [U4C U22C G86A]	1.16
CUCCCGGUAGCCAAGUUGGCUUAAGGCGCAAGACUUUAAUUUAUCACUACGAAAUCUUGAGAUCGGGCGUUCGACUCGCCCCCGGGAGAUUUUUUCCUCGAGCAA [U4C U20C]	1.05
CUCGCGGUAGCCAAGUUGGUUUAAGGCGCAAGACUUUAAUUUAUCACUACGAAAUCUUGAGAUCGGGCGUUCGACUCGCCUCCGGGAGAUUUUUUCCUCGAGCAA [U4G C81U]	0.161
CUCGCGGUAGCGAAGUUGGUUUAAGGCGCAAGACUUUAAUUUAUCACUACGAAAUCUUGAGAUCGGGCGUUCGACUCGCCCCCGGGAGAUUUUUUCCUCGAGCAA [U4G C12G]	0.0311
CUCGUGGUAGCCAAGUUGGUUUAAGGCGCAAGACUUUAAUUUAUCACUACGAAAUCUUGAGAUCGGGCGUUCGACUCGCCCCCGGGAGAUUUUUUCCUCGAGCAA [U4G C5U]	0.0955
CUCGCGAUAGCCAAGUUGGUUUAAGGCGCAAGACUUUAAUUUAUCACUACGAAAUCUUGAGAUCGGGCGUUCGACUCGCCCCCGGGAGAUUUUUUCCUCGAGCAA [U4G G7A]	0.0974
CUCGCGGUAGCCAAGUUGGUUUAAGGCGCAAGACUUUAAUUUAUCACUACGAAUUCUUGAGAUCGGGCGUUCGACUCGCCCCCGGGAGAUUUUUUCCUCGAGCAA [U4G A54U]	0.469
CUCCCGGUAGCCAAGUUGGUUUAAGGCGCAAGACUUUAAUUUAUCACUACGAAAUCUUGAGAGCGGGCGUUCGACUCGCCCCCGGGAGAUUUUUUCCUCGAGCAA [U4C U63G]	0.0946
CUCCCGGUAGCCAAGUUGGUUUAAGGCGCAAGACUUUAAUUUAUCACUACGAAAACUUGAGAUCGGACGUUCGACUCGGCCCGGGGAGAUUUUUUCCUCGAGCAA [U4C U55A G67A C79G C83G]	≤ 0.026
CUCGCGGUAGCCAAGUUGGUUUACGGCGCAAGACUUUAAUUUAUCACUACGAAAUCUUGAGAUCGGGCGUUCGACUCGCCCCCGGGAGAUUUUUUCCUCGAGCAA [U4G A24C]	0.134
CUCGCGGUAGCCGAGCUGGUUUAAGGCGCAAGACUUUAAUUUAUCACUACGAAAUCUUGAGAUCGGGCGUUCGACUCGCCCCCGGGAGAUUUUUUCCUCGAGCAA [U4G A13G U16C]	0.0797
CUCGCGGUAGCCAAGUUGGUUUAAGGCGCAAGACUUUAAUUUAUCACUACGAAAUCUUGAGAUCGGGCGUUCGAUUCGCCCCCGGGAGAUUUUUUCCUCGAGCAA [U4G C75U]	1.1
CUCCCGGUAGCCAAGUUGGUUAAAGGCGCAAGACUUUAAUUUAUCACUACGAAAUCUUGAGAUCGGGCGUUCGACUCGCCCCCGGAAGAUUUUUUCCUCGAGCAA [U4C U22A G86A]	0.552
CUCGCGGUAGCCAAGUUGGUUUAAGGCGCAAGACUUUAAUUUAUCACUACGAAAUCUUGAGAUCGGGCGUUCGGCUCGCCCCCGGGAGAUUUUUUCCUCGAGCAA [U4G A74G]	0.0287
CUCGCGGUAGCCAAGUUGGUUUAAGGCGCAAGACUUUAAUUUAUCACUACGAAAUCUUGAGAUCGGGGGUUCGACUCGCCCCCGGGAGAUUUUUUCCUCGAGCAA [U4G C68G]	0.0622
CUCGCGGUAGCCAAGUUGGUUUAAGGCGCAGGACUUUAAUUUAUCACUACGAAAUCUUGAGAUCGGGCGUUCGACUCGCCCCCGGGAGAUUUUUUCCUCGAGCAA [U4G A31G]	0.0398
CUCGCGGUAGCCAAGUUGGUUUAAGGCGCAUGACUUUAAUUUAUCACUACGAAAUCUUGAGAUCGGGCGUUCGACUCGCCCCCGGGAGAUUUUUUCCUCGAGCAA [U4G A31U]	0.0387
CUCGCGGUAGCCAAGUUGGUUUAAGGCGCAAGACUUUAAUUUAUCACUACGAAAUUUUGAGAUCGGGCGUUCGACUCGCCCCCGGGAGAUUUUUUCCUCGAGCAA [U4G C56U]	0.0355
CUCCCGGUAGCCAAGUUGGUCUAAGGCGCAAGACUUUAAUUUAUCACUACGAAAUCUUGAGAUCGGACGUUCGACUCGCCCCCGGGAGAUUUUUUCCUCGAGCAA [U4C U21C G67A]	0.0868
CUCGCUGUAGCCAAGUUGGUCUAAGGCGCAAGACUUUAAUUUAUCACUACGAAACCUUGAGAUCGGGCGUUCGACUCGGCCCCGGGAGAUUUUUUCCUCGAGCAA [U4G G6U U21C U55C C79G]	≤ 0.026

Variant	nonsense suppression
CUCCCGGUAGCCAAGUUGGUUUAAGGCGCAAGACUUUAAUUUAUCACUACGAAAUCUUGAGACCGGACGUUCGACUCGCCCCCGGGAGAUUUUUUCCUCGAGCAA [U4C U63C G67A]	≤ 0.026
CUCCCGGUAGCCAAGUUGGUUUAAGGCGCAAGACUUUAAUUUAUCACUACGAAAUCUUGAGAUCGGGCGUUCGACUCGCCCCCGGAAGAUUUUUUCCUCGAGCAA [U4C G86A]	1.09
CUCCCGGUAGCCAAGUUGGUUUAAGGCGCAAGACUUUAAUUUAUCACUACGAAAUCUUGAGAUCGGGCGUUCGACUCGCCCCCGGCAGAUUUUUUCCUCGAGCAA [U4C G86C]	0.162
CUCCCGGAAGCCAAGUUGGUUUAAGGCGCAAGACUUUAAUUUAUCACUACGAAAUCUUGAGAUCGGGCGUUCGACUCGCCCCCGGGAGAUUUUUUCCUCGAGCAA [U4C U8A]	0.0441
CUCGCGGUCGCCAAGUUGGUUUAAGGCGCAAGACUUUAAUUUAUCACUACGAAAUCUUGAGAUCGGGCGUUCGACUCGCCCCCGGGAGAUUUUUUCCUCGAGCAA [U4G A9C]	0.0511
CUCCCGGUAGCCAAGUUGGUUUAAGGCGCAAGACGUUAAUUUAUCACUACGAAAUCUUGAAAUCGGGCGUUCGACUCACCCCAGGCAGAUUUUUUCCUCGAGCAA [U4C U35G G61A G78A C83A G86C]	≤ 0.026
CUCCCGGUAGCCAAGUUGGUUUAAGGCGCAAGACCUUAAUUUAUCACUACGAAAUCUUGAGAUCGGGCCUUCGACUCGCCCCCGGGAGAUUUUUUCCUCGAGCAA [U4C U35C G69C]	≤ 0.026
CUCGCGGUAGCCAAGUUGGUUUAAGGCGCAAGGCUUUAAUUUAUCACUACGAAAUCUUGAGAUCGGGCGUUCGACUCGCCCCCGGGAGAUUUUUUCCUCGAGCAA [U4G A33G]	0.0332
CUCCCGGUAGCCAAGUUGGUUUAAGGCGCAAGACUUUAAUUUAUCACUACGAAAUCUUGAGAUCGGGCGUCCGACUCGCCCCCGGGAGAUUUUUUCCUCGAGCAA [U4C U71C]	≤ 0.026
CUCCCGGUAGCCAAGUUGGUUUAAGGCGCAAGACUUUAAUUUAUCACUACGAAAUCGUGAGAUCGGGCGUUCGACUCGCCCCCGGGAGAUUUUUUCCUCGAGCAA [U4C U57G]	0.0337
CUCCCGGUAGCCAAGUUGGUUUAAGGCGCAAGACUUUAAUUUAUCACUACGAAAUCAUGAGAUCGGGCGUUCGACUCGCCCCCGGGAGAUUUUUUCCUCGAGCAA [U4C U57A]	0.609
CUCGCGGUAGCCAAGUUGGUUUAAGGCGCAAGACUUUAAUUUAUCACUACGAAAUCUUGCGAUCGGGCGUUCGACUCGCCCCCGAGAGAUUUUUUCCUCGAGCAA [U4G A60C G85A]	≤ 0.026
CUCCCGGUAGCCAAGCUGGUUUAAGGCGCAUGACUUUAAUUUAUCACUACGAAAUCUUGAGAUCGGGCGUUCGACUCGCCCCCGGGAGAUUUUUUCCUCGAGCAA [U4C U16C A31U]	0.97
CUCGCAGUAGCCAAGUUGGUUUAAGGCGCAAGACUUUAAUUUAUCACUACGAAAUCUUGAGAUCGGGCGUUCGACUCGCCCCCGGGAGAUUUUUUCCUCGAGCAA [U4G G6A]	0.0297
CUCGCGGUAGCCAAGUUGGUUUAAGGCGCAAGACUUUAAUUUAUCACUACGAAAUCUUGAGAUCGGGCGUUCGACUAGCCCCCGGGAGAUUUUUUCCUCGAGCAA [U4G C77A]	0.0479
CUCGCGGUAGCCAAGUUGGUUUAAGGCGCAAGACUUUAAUUUAUCACUACGAAAUCUUGAGAUCGGGCGUUCGACUUGCCCCCGGGAGAUUUUUUCCUCGAGCAA [U4G C77U]	0.0723
CUCGCGGUAGCCAAGUUGGUUUCAGUCGCAAGACUUUAAUUUAUCACUACGAAAUCUUGAGUUCGGGCCUUCGACUCGCCCCCUGGAGAUUUUUUCCUCGAGCAA [U4G A23C G26U A62U G69C G84U]	0.116
CUCCCGGUAGCCAAGUUGGUUUAAGGCGCAAGACUUUAAUUUAUCACUACGAAAUCUGGAGAUCGGGCGUUCGCCUCGCCCCCGGGAGAUUUUUUCCUCGAGCAA [U4C U58G A74C]	≤ 0.026
CUCGCGGUAGCCAAGUUGGUUUAAGGCGCAAGACUUUAAUUUAUCACUACGAAAUCUUGUGAUCGGGCGUUCGACUCGCCCCCGGGAGAUUUUUUCCUCGAGCAA [U4G A60U]	1.12
CUCCCGGUAGCCAAGUUGGUUGAAGUCGCAAGACUUUAAUUUAUCACUACGAAAUCUUGAGAUCGGGCGUUCCACUCCCCCCCGGGAGAUUUUUUCCUCGAGCAA [U4C U22G G26U G73C G78C]	≤ 0.026
CUCGCGGUAGCCAAGUUGGUUUAAGGCGCAAGACUUUAAUUUAUCACUACGAAAUCUUGAGAUCGGGCGUUCGACUCGCCCCCGGGAGUUUUUUUCCUCGAGCAA [U4G A89U]	0.0348
CUCCCGGUAGCCAAGUCGGUUUAAGGCGCAAGACUUUAAUUUAUCACUACGAAAUCUUGAGAUCGGGCGUUCGACUCGCCCCCGGGAGAUUUUUUCCUCGAGCAA [U4C U17C]	1.04
CUCCCGGUAGCCAAGUGGGUUUAACGCGCAAGACUUUAAUUUAUCACUACGAAAUCUUGAGAUCGUGCGCUCGACUCGCCCCCUGGAGAUUUUUUCCUCGAGCAA [U4C U17G G25C G66U U70C G84U]	≤ 0.026
CUCGCGGUAGCCUAGUUGGUUUAAGGCGCAAGACUUUAAUUUAUCACUACGAAAUCUUGAGAUCGGGCGUUCGACUCGCCCCCGGGAGAUUUUUUCCUCGAGCAA [U4G A13U]	0.191
CUCGCGGUAGCCAAGUUGGUUUAAGGCGCAAGACUUUAAUUUAUCACUACGAAAUCUUGAGAUCGGGCGUUCGACUCGCCCCCGGGCGAUUUUUUCCUCGAGCAA [U4G A87C]	0.0794
CUCGCGGUAGCCAAGUUGGUUUUCGGCGCAAGUCUUUAAUUUAUCACUACGAAAUCUUGAGAUCGGACGUUCGACUCGCCCCCCGGGCAUUUUUUCCUCGAGCAA [U4G A23U A24C A33U G67A G84C A87G G88C]	≤ 0.026
CUCCCGGGAGCCAAGUUGGUUUAAGGCGCAAGACUUUAAUUUAUCACUACGAAAUCUUGAGAUCAGGCGUUCGACUCGCCCCCGGGAGAUUUUUUCCUCGAGCAA [U4C U8G G65A]	≤ 0.026
